# Assay results taken from ChEMBL document CHEMBL4138124, “Antineoplastic Agents. 605. Isoquinstatins” (2018).
# Numbered stars: 1 amine (or outer) side, 2 acyl side, 3 side chain; on linkers, the order of the positions; unused ones are H or OH. Square brackets hold non-standard residues; d marks the D form. Peptide text beside a SMILES is read from it. * marks the point of attachment. Dolaproine = CO[C@@H]([C@@H]1CCCN1)[C@@H](C)C(=O)O; Hexanoyl(6-maleimido) = O=C1C=CC(=O)N1CCCCCC(=O)*; Dil = CC[C@H](C)[C@H](NC)[C@@H](CC(=O)O)OC; PABC = O=C(OCc1ccc(N[*:1])cc1)[*:2]; Cit = NC(=O)NCCC[C@H](N)C(=O)O; NMeV = CN[C@H](C(=O)O)C(C)C; X1 = c1cc(CCN*)c2cnccc2c1; X2 = c1cc(CCN*)c2ccncc2c1; X3 = c1cc2ccc(CCN*)cc2cn1
# How the values were obtained:
# Assay type in all cases: functional
# BXPC-3 = assay: Growth inhibition of human BxPC3 cells after 48 hrs by SRB assay; settings: BXPC-3, 48 h
# Summary of the method: (§1)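 Cells grown in RPMI1640 with 5% fetal bovine serum, seeded in 96-well plates and incubated 24 h before serial dilutions of compound were added. After a further 48 h, cells were fixed with trichloroacetic acid, stained with sulforhodamine B and read on a plate reader. GI50 (concentration giving 50% reduction in net protein increase) was calculated from optical density data.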
# DU-145 = assay: Growth inhibition of human DU145 cells after 48 hrs by SRB assay; settings: DU-145, 48 h; summary of the method: as §1
# KM-20L2 = assay: Growth inhibition of human KM20L2 cells after 48 hrs by SRB assay; settings: KM-20L2, 48 h; summary of the method: as §1
# SF-268 = assay: Growth inhibition of human SF268 cells after 48 hrs by SRB assay; settings: SF-268, 48 h; summary of the method: as §1
# MCF7 = assay: Growth inhibition of human MCF7 cells after 48 hrs by SRB assay; settings: MCF7, 48 h; summary of the method: as §1
# NCI-H460 = assay: Growth inhibition of human NCI-H460 cells after 48 hrs by SRB assay; settings: NCI-H460, 48 h; summary of the method: as §1
SMILES,GI50 (BXPC-3) [nM],GI50 (DU-145) [nM],GI50 (MCF7) [nM],GI50 (NCI-H460) [nM],GI50 (KM-20L2) [nM],GI50 (SF-268) [nM]
CC[C@H](C)[C@@H]([C@@H](CC(=O)N1CCC[C@H]1[C@H](OC)[C@@H](C)C(=O)NCCc1cccc2ccncc12)OC)N(C)C(=O)[C@@H](NC(=O)[C@H](C(C)C)N(C)C(=O)OCc1ccc(NC(=O)[C@H](CCCNC(N)=O)NC(=O)[C@@H](NC(=O)CCCCCN2C(=O)C=CC2=O)C(C)C)cc1)C(C)C ({Hexanoyl(6-maleimido)}-V[Cit][PABC][NMeV]V[Dil][Dolaproine]-X1),524,23.2,22.4,2240,32.2,16.5
CC[C@H](C)[C@@H]([C@@H](CC(=O)N1CCC[C@H]1[C@H](OC)[C@@H](C)C(=O)NCCc1ccc2ccncc2c1)OC)N(C)C(=O)[C@@H](NC(=O)[C@@H](NC)C(C)C)C(C)C (H-[NMeV]V[Dil][Dolaproine]-X3),44.7,0.122,0.149,54.2,0.569,0.325
CC[C@H](C)[C@@H]([C@@H](CC(=O)N1CCC[C@H]1[C@H](OC)[C@@H](C)C(=O)NCCc1cccc2cnccc12)OC)N(C)C(=O)[C@@H](NC(=O)[C@H](C(C)C)N(C)C(=O)OCc1ccc(NC(=O)[C@H](CCCNC(N)=O)NC(=O)[C@@H](NC(=O)CCCCCN2C(=O)C=CC2=O)C(C)C)cc1)C(C)C ({Hexanoyl(6-maleimido)}-V[Cit][PABC][NMeV]V[Dil][Dolaproine]-X2),307,26.9,21.7,396,30.7,9.72
CC[C@H](C)[C@@H]([C@@H](CC(=O)N1CCC[C@H]1[C@H](OC)[C@@H](C)C(=O)NCCc1ccc2cccnc2c1)OC)N(C)C(=O)[C@@H](NC(=O)[C@H](C(C)C)N(C)C)C(C)C,–,–,–,1.19,–,0.03
CC[C@H](C)[C@@H]([C@@H](CC(=O)N1CCC[C@H]1[C@H](OC)[C@@H](C)C(=O)NCCc1ccc2ccncc2c1)OC)N(C)C(=O)[C@@H](NC(=O)[C@H](C(C)C)N(C)C)C(C)C,4.39,0.033,0.186,9.3,0.399,0.068

# Further compounds by falling GI50 (NCI-H460), results first:
GI50 (BXPC-3) [nM],GI50 (DU-145) [nM],GI50 (MCF7) [nM],GI50 (NCI-H460) [nM],SMILES,GI50 (KM-20L2) [nM],GI50 (SF-268) [nM]
149,15.7,18,448,CC[C@H](C)[C@@H]([C@@H](CC(=O)N1CCC[C@H]1[C@H](OC)[C@@H](C)C(=O)NCCc1ccc2ccncc2c1)OC)N(C)C(=O)[C@@H](NC(=O)[C@H](C(C)C)N(C)C(=O)OCc1ccc(NC(=O)[C@H](CCCNC(N)=O)NC(=O)[C@@H](NC(=O)CCCCCN2C(=O)C=CC2=O)C(C)C)cc1)C(C)C ({Hexanoyl(6-maleimido)}-V[Cit][PABC][NMeV]V[Dil][Dolaproine]-X3),32.2,9.72
40.6,0.42,0.271,122,CC[C@H](C)[C@@H]([C@@H](CC(=O)N1CCC[C@H]1[C@H](OC)[C@@H](C)C(=O)NCCc1cccc2ccncc12)OC)N(C)C(=O)[C@@H](NC(=O)[C@@H](NC)C(C)C)C(C)C (H-[NMeV]V[Dil][Dolaproine]-X1),0.542,0.135
11,0.677,0.095,42,CC[C@H](C)[C@@H]([C@@H](CC(=O)N1CCC[C@H]1[C@H](OC)[C@@H](C)C(=O)NCCc1cccc2cnccc12)OC)N(C)C(=O)[C@@H](NC(=O)[C@@H](NC)C(C)C)C(C)C (H-[NMeV]V[Dil][Dolaproine]-X2),0.271,0.132
7.31,2.79,0.279,17.3,CC[C@H](C)[C@@H]([C@@H](CC(=O)N1CCC[C@H]1[C@H](OC)[C@@H](C)C(=O)NCCc1cccc2cnccc12)OC)N(C)C(=O)[C@@H](NC(=O)[C@H](C(C)C)N(C)C)C(C)C,0.385,0.266
4.25,0.053,0.133,9.03,CC[C@H](C)[C@@H]([C@@H](CC(=O)N1CCC[C@H]1[C@H](OC)[C@@H](C)C(=O)NCCc1cccc2ccncc12)OC)N(C)C(=O)[C@@H](NC(=O)[C@H](C(C)C)N(C)C)C(C)C,0.146,0.07
